From PubChem
T cruzi repl: blocks replication of Trypanosoma cruzi; T. cruzi beta-gal in NIH3T3, luminescence, 90 h; actives 1.4% (n = 300,000); inhibition, % (concentration not given with the values);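 active means mean inhibition across valid replicates above about 55%, limit read from the data; inconclusive means mean below that limit but half or more replicates reach it; inactive means mean below it, under half of replicates reach it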;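 further: signal also drops with host cell toxicity which is not excluded here; 0% = plate median of DMSO wells and 100% = zero luminescence signal; higher percent means less beta-gal luminescence so fewer parasites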
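Material: NIH/3T3 host cells with β-galactosidase reporter T. cruzi; Input: 5,000 host fibroblasts per well; Medium: DMEM, 2% fetal bovine serum; Compound: 50 nL DMSO compound solution per well; Schedule: 3 h host attachment, then at least 90 h co-culture; Detection: luminescent β-galactosidase signal after 60 min lysis.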
Calb FLC: affects C. albicans growth with fluconazole; C. albicans CaCi-2 + fluconazole, Alamar Blue growth, 48 h; growth inhibition, % (no concentration beside the values); actives 0.57% (n = 300,000);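 active means growth inhibition above about 58% in most replicates, limit read from the data, passing the limit was not always enough; inconclusive means exactly half the replicates above a set limit; inactive means most replicates below a set limit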;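 further: all wells also contain fluconazole at 8 µg/ml as a sub-toxic cotreatment; 0% = median of DMSO wells and 100% = median of geldanamycin control wells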
HSF1 inhib: HSF1 inhibition; NIH3T3-HGL HSE-luciferase, MG132-induced, luminescence 8 h; active compounds read low; activity change, negative = inhibition, % at 7.5 µM (by protocol); actives 0.77% (n = 300,000);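 active means more than half of replicate wells show activity change below -50%, luminescence cut by over half; inconclusive means some wells, but at most half, below -50%; inactive means no replicate well below -50%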;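 further: luciferase reports HSF-1 transcriptional activity via heat shock element; 0% = median of DMSO wells and -100% = zero luminescence signal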
HSF-1 act: increases HSF-1 driven luciferase reporter signal | NIH3T3-HGL HSF-1 luciferase reporter, MG132, 8 h; 100% = twice DMSO control signal | activation, % at 9 µM | actives 1.7% (n = 300,000) | AID 504408;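 active means mean replicate activation of at least 50% with a set share of replicates each reaching 50%; inconclusive means only one of those two conditions met; inactive means mean below 50% and too few replicates reaching it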;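 further: 0% = median of the neutral control wells and 100% = twice that signal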
HIF activator: HIF pathway transcriptional activation. U2OS HRE-luciferase reporter, luminescence; normalized: DMSO 0%, desferrioxamine 100%. activation, % at 7.5 µM (by protocol). actives 0.32% (n = 300,000). AID 1910;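 active means mean activation of at least 10% of the iron chelator positive control signal, with at least half of replicates also reaching 10%; inconclusive means mean and replicate majority disagree about reaching 10%; inactive means mean and most replicates under 10%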
* = called active by the depositor; ? = inconclusive; · = no result shown. Hits are enriched below; roughly 4.4% of the tested compounds scored in any of these assays.

SMILES	T cruzi repl	Calb FLC	HSF1 inhib	HSF-1 act	HIF activator
Cc1ccc(C(=O)NNC(=S)NC(=O)c2ccccc2)cc1	29.9	36.1	-0.2	-2.5	0.8
Cc1ccc(C(C)C)c(OCC(=O)NC2CCN(C)CC2)c1	63.6*	·	-5.7	-12.5	0.2
Oc1ccc(Nc2nc3ccccc3nc2Nc2ccc(O)cc2)cc1	71.2*	42.3	-86.2*	-86.2	-7.6
CC(=O)Nc1ccc(NC(=O)C(C)OC(=O)CCCN2C(=O)c3cccc4cccc(c34)C2=O)cc1 (stereo not drawn)	-4.0	-2.7	6.9	-1.4	-1.3
COC(=O)c1ccccc1NC(=O)c1nc(S(=O)(=O)Cc2ccccc2)ncc1Cl	44.0	-3.6	27.1	27.7	-0.1
Cc1ccccc1C(=O)Nc1ccccc1C(=O)NC1CC1	-3.5	9.5	1.4	-0.1	-0.2
Nc1cnn(Cc2ccc(F)cc2)c1	0.5	-8.3	29.6	56.3*	1.4
Cc1ccc(Cl)cc1-n1c(SCC(=O)NCCC2=CCCCC2)nc2n[nH]c(C)c2c1=N	31.4	?	32.6	55.7*	0.2
CSCc1ccc(C(=O)Nc2ccc(C(N)=O)cc2)cc1	-4.7	4.5	14.4	54.7*	3.7
Cc1cc(NC(=S)N(Cc2ccc(Cl)cc2)Cc2ccc(C(=O)O)cc2)ccc1Cl	6.8	16.6	49.3	80.1*	0.2
O=C(Nc1cc(Cl)ccc1-n1cncn1)c1cc(S(=O)(=O)N2CCOCC2)ccc1F	9.4	-6.0	-4.3	-12.0	-0.5
Cc1ccc2sc(NC(=O)C3CC3)nc2c1C	16.7	4.1	15.4	42.1	3.2
Cc1ccc(CS(=O)(=O)c2ncc(Cl)c(C(=O)Nc3nnc(C(C)C)s3)n2)cc1	-8.6	-4.0	-70.6*	-76.4	-1.3
Cc1ccccc1-c1noc(-c2ccc(Cl)cc2)n1	-13.8	-4.1	9.4	31.8	2.9
Cc1ccc(S(=O)(=O)NNC(=O)c2ccc(NC(=O)C3CC3)cc2)cc1	·	111.4*	·	·	·
COc1ccccc1-c1nnc(NC(=O)c2ccc(S(=O)(=O)N(C)C)cc2)o1	-10.9	-5.3	-5.1	4.3	0.1
O=C(/C=C\c1ccccc1)NCC(=O)N/N=C/c1ccc(O)cc1O	4.3	-7.8	4.9	21.3	0.0
c1ccc(Cn2nnnc2C(c2cccnc2)N2CCN(c3ccccc3)CC2)cc1 (stereo not drawn)	81.2*	-16.0	-4.7	12.4	-0.1
Cc1ccc(-n2c(C)cc(C(=O)NS(=O)(=O)c3ccc(C)cc3)c2C)cc1	-9.6	-2.8	-3.4	2.4	0.1
Cc1ccc(C(=O)NC(=S)NNC(=O)c2ccccc2[N+](=O)[O-])cc1	·	113.5*	·	·	·
Cc1cc(=O)[nH]c(SCC(=O)NCC2CCCCC2)c1C#N	-5.4	29.6	7.2	-9.0	-0.2
O=C(CN1CCN(c2ccc(C(F)(F)F)cn2)CC1)NCc1ccc2c(c1)OCO2	23.4	-0.8	-0.4	-9.8	-0.6
COc1ccccc1-c1nc(S(=O)(=O)c2ccccc2)c(N2CCCCC2)o1	11.1	15.9	49.9	52.3*	0.0
NC(N)=N/N=C/c1ccccc1	62.3*	-2.1	-6.7	-1.7	-0.3
OC(CNCCC1C=Nc2ccccc21)Cn1c2ccc(Cl)cc2c2cc(Cl)ccc21 (stereo not drawn)	?	99.3*	-0.5	8.8	-0.6
SMILES	T cruzi repl	Calb FLC	HSF1 inhib	HSF-1 act	HIF activator
O=C(CCS(=O)(=O)c1ccc(Cl)cc1)Nc1nnc(-c2ccco2)o1	-28.1	4.2	1.5	-2.3	0.2
CCN(CC)CCNc1nc(-c2ccccc2)c2c(c1C#N)CC(C)(C)OC2	55.9*	-7.4	-10.1	-9.8	-0.1
Cc1ccc(CNC(=O)CCc2c(C)nn(-c3ccc(N4CCOCC4)nn3)c2C)cc1	-6.6	3.7	0.9	2.3	0.2
O=C(O)c1ccc(N/N=C/c2cn(Cc3ccc(F)cc3)c3ccccc23)cc1	-3.4	-10.4	-68.7*	-74.4	0.8
CCN(CC)c1ccc(C(=O)Nc2cccc(F)c2)cc1	-8.0	-3.0	27.0	60.8*	2.1
CC(C)CC(/C(O)=C(\C#N)c1nc2ccccc2[nH]1)N1C(=O)c2ccccc2C1=O (stereo not drawn)	-5.7	4.3	34.2	74.8*	-1.0
COc1ccc(NC(=O)/C(Cl)=C(/Cl)S(=O)(=O)Cc2ccccc2)cn1	36.5	35.4	-75.8*	-76.5	-3.9
CCn1nnc(NC(=O)c2ccc([N+](=O)[O-])o2)n1	60.6*	0.9	0.0	-0.1	-0.2
N#CC1=C(N)Oc2cc3ccccc3cc2C1c1cccnc1 (stereo not drawn)	0.0	4.0	-2.6	-2.5	1.3
Clc1cccc(OCCN2CCNCC2)c1	57.8*	5.1	19.5	22.2	0.5
COc1ccc(-c2nc3c(c(=O)[nH]c(=O)n3Cc3ccccc3)n2C)cc1	12.2	-1.8	3.5	18.9	-0.4
COc1ccc(C(=O)/C=C/c2ccc(OC)cc2OC)c(O)c1	-20.6	2.8	5.9	20.9	3.9
COc1cc(CCCN2C(N)=NC[C@@H]2Cc2ccc(O)cc2)cc(OC)c1OC	-15.5	17.6	-11.0	-12.3	-0.1
NC(=NC(=O)c1ccccc1)N1N=CCC1c1ccccc1 (stereo not drawn)	3.9	-3.7	9.2	4.7	-0.3
Cc1cccc2c(C(=O)N3CCCCC3)cc(-c3ccccc3)nc12	14.8	6.3	20.3	27.0	-6.0
COc1cc(CN2CCCCC2)ccc1OCc1ccccc1	82.1*	0.9	4.1	16.6	1.9
CCCC1=Nc2cc(C(=O)NCCCN3CCN(C)CC3)ccc2Sc2ccccc21	16.8	12.8	-50.5*	-62.2	0.6
CC(C)(C)N1C(=O)[C@H]2[C@@H](c3ccc(Br)cc3)N3C(=O)N(c4cccc(Br)c4)C(=O)[C@@]3(Cc3ccccc3)[C@H]2C1=O	57.8*	-10.6	3.4	0.2	-0.4
CCNc1nc(Nc2ccc(C)c(Cl)c2)c2cnn(C)c2n1	-3.7	7.2	-14.3	-10.3	-21.4
Fc1ccccc1CSc1nnc(-c2ccccc2)o1	-10.6	-12.6	20.8	37.1	2.7
CCOC(=O)c1c(C)c(C(=O)Nc2ccc3c(c2)OCO3)c(C)n1C	1.8	4.3	36.2	71.2*	1.0
CC(C(=O)N1CCCCCC1)c1ccc([N+](=O)[O-])cc1 (stereo not drawn)	-18.5	-4.7	12.0	1.5	-0.2
NC(=O)c1ccsc1NC(=O)CS(=O)(=O)c1ccc(Cl)cc1	-15.8	-8.2	8.7	29.8	-0.2
CCOC(=O)C1CCCN(C(=O)c2ccc3oc(CCc4ccccc4)nc3c2)C1 (stereo not drawn)	-23.1	70.5	7.1	14.0	62.5*
COc1ccc(/C=C/C(=O)c2cc3c(cc2N)OCO3)cc1	-10.3	35.5	10.9	17.5	5.6
O=C(Nc1ccc(Cl)cc1)OCc1ccccn1	-29.5	-18.0	42.4	56.7*	6.0
Cc1ccc(N(CC(=O)NCCSCc2ccco2)S(=O)(=O)c2ccc(F)cc2)cc1	12.3	-19.8	11.4	7.6	0.9
